Data on 36 sequences can be found in the EternaBench riboswitch data.

For this data set, the system named is MS2 coat protein. The data set can be described thus: apparent Kd, MS2 coat protein; higher = weaker binding; RNA-MaP array; FMN 200 µM where present. In short, it runs like this:
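The apparent Kd comes from binding curves fitted cluster by cluster, filtered, and summarised as a median. Those curves followed SNAP-549-labelled MS2 coat protein from 0.7 or 1.5 nM, doubling to 3 µM, on Illumina sequencing-chip clusters where stalled E. coli RNA polymerase had transcribed the designs, without and then with constant ligand. The buffer was 100 mM Tris-HCl pH 7.5, 80 mM KCl, 4 mM MgCl2, BSA, DTT, yeast tRNA and Tween-20, and green signal was normalised to red-channel RNA signal and control-cluster median Fmax.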

[1] abbreviates: designed as: OFF switch for flavin mononucleotide, no ligand.
[2] abbreviates: ligand present: flavin mononucleotide, designed as: OFF switch for flavin mononucleotide.
Where [3] appears, read: designed as: ON switch for flavin mononucleotide, no ligand.
Where [4] appears, read: ligand present: flavin mononucleotide, designed as: ON switch for flavin mononucleotide.

For orientation: apparent Kd means a dissociation constant that holds for the conditions of the assay. With “AGCUCCGCUCGAGGAUAUAGCUGCAUGUAGUGUCCUGAGGCACAUGAGGAUCACCCAUGUGUAGGCUAGAAGGCGACGGACAUU”, the “apparent Kd” value is, setting by setting: under setting [1], 43.3 nM; under setting [2], 152 nM.

Regarding “UGAUAGCACAGAGGAUAUGCGUAGUGUUAUCUCUACAUGAGGAUCACCCAUGUAGAAGGCUGUGCUAUCUAAGUCGGAAACGAU”, the “apparent Kd” value worked out at 6.19 nM under setting [1] and 9.86 nM under setting [2].

Take “CGAUAUAUGAAGGGCGAAAGCCCACAUGAGGAUCACCCAUGUAGAAGGCGAGCCGCAACGCGGCUCGAGGAUAUAUAGUAUACA”: the “apparent Kd” value is, setting by setting: under setting [1], 7.24 nM; under setting [2], 8.52 nM.

Turning to “CAGAUAAAAGUGUGGUCGUCGACAUGAGGAUCACCCAUGUACGAGGAUAUGUAAUAUACGGUAUAGCAGAAGGCGUAUGGGUGU”, the “apparent Kd” value by setting is: under setting [1], 74.6 nM; under setting [2], 103 nM.

On to “AUUGGUUUGCGAGGAUAUGCUAAUAGUAAGUAUGCAGAAGGCGCGUUACAUAGAACCUCUAGUUACAUGAGGAUCACCCAUGUU”, for which the “apparent Kd” value worked out at 46.2 nM under setting [1] and 45.4 nM under setting [2].

In the case of “UAAAUGUGAGGAUAUCAGGUGUGCUAGCGUACUGGUACAUCUGAGAAGGCACAUGAGGAUCACCCAUGUUCCUU”, the “apparent Kd” value was determined as 16.8 nM under setting [1] and 61.3 nM under setting [2].

As for “GAAUUCGCAUGAGGAUAUGCACUCAUUUCAUGUGCAGAAGGUAUAUCAUUAGACAUGAGGAUCACCCAUGUAUUGGUCAAUAAC”, the “apparent Kd” value is, setting by setting: under setting [3], 17.8 nM; under setting [4], 14.8 nM.

For the sequence “UUCCUACAUGAGGAUCACCCAUGUCAGGAUAUGUAGACGCAAAUUUACGAUUUGCGGAAUAGAAGGGACGUGAC”, the “apparent Kd” value is, setting by setting: under setting [1], 24.1 nM; under setting [2], 25.9 nM.

For the sequence “GUCCUCUCUGAGGAUAUUAUCUGGUCCGAUUGAUAAGAAGGCAGUACAUGAGGAUCACCCAUGUGGGUCGUCUG”, the “apparent Kd” value reads like this: under setting [1], 53.5 nM; under setting [2], 77.7 nM.

“UUGCGGUCAGGAUAUGCAUGGCGGGACUUGCGUCGUGGCGUGGAGAAGGGACAUGAGGAUCACCCAUGUGGAGG”: the “apparent Kd” value was 97.1 nM under setting [1] and 99.3 nM under setting [2].

As to “AUGGUUGUCGUAGGAUAUGUAGGAUAUUCCUACAUGAGGAUCACCCAUGUUCGCAUGGAAGAAGGACAGAAGGACGAUGACCAC”, the “apparent Kd” value runs as follows: under setting [3], 1480 nM; under setting [4], 9.4 nM.

Turning to “GCACAAAGGUGACACCGUGUCGCUCAGGAUAUACGUGACGGCCCUCGCACAUGAGGAUCACCCAUGUAGAAGGGAGUUAAACGG”, the “apparent Kd” value under setting [1] was found to be 7.66 nM and the “apparent Kd” value under setting [2] was 14.9 nM.

For “UUCCUGUCAGGAUAUGACUAGAGGCACGAAAGUGUGUUUAGUUAGAAGGGACAUGAGGAUCACCCAUGUAGUCC”, the “apparent Kd” value under setting [1] is 23.3 nM and the “apparent Kd” value under setting [2] came to 36.2 nM.

As to “GUACCUUAUGAGAAGGCGAUCAUGAAACAUGAUCGAGGAUAUCAUGUAAACAUGAGGAUCACCCAUGUAUGGGUAUUAUGGUAA”, the “apparent Kd” value reads like this: under setting [3], 31.8 nM; under setting [4], 10.2 nM.

“AUGCUUUAUGUAGGAUAUGCAUACGGUACGUAUGCAGAAGGACAUGAGGAUCACCCAUGUAUAUUAUUAUUACAUAUCAUACAU”: the “apparent Kd” value was 26.6 nM under setting [1] and 377 nM under setting [2].

Consider “AGUCGGAGCAGAGGAUAUACAUGAGGAUCACCCAUGUAAUAAGAUCAAGCCUGGAAACAGGCAAUGUAGAAGGCUGCUCCGACA”, for which the “apparent Kd” value turned out to be 34.2 nM under setting [1] and 338 nM under setting [2].

Take “CCACGUCACAUCUACAUGAGGAUCACCCAUGUCAAAAGACAUGAGGAUAUGCUACCUAAUUGGUAGCAGAAGGCAUGGACGUGG”: the “apparent Kd” value is, setting by setting: under setting [3], 982 nM; under setting [4], 64.4 nM.

With “AAUAUGUUGCAGAAGGCUAUAUUGUUGUAGUACCUCAUGACAUGAGGAUCACCCAUGUUUGUGUUGGAGGAUAUGCAAUAUAUU”, the “apparent Kd” value stood at 7.82 nM under setting [1] and 7.07 nM under setting [2].

“GAAUACCUAGGAUAUACAUGAGGAUCACCCAUGUCAGUAGACUGGGUAAAGUCUCUCAGUAGAAGGAGGACCCG”: the “apparent Kd” value was 109 nM under setting [1] and 97.8 nM under setting [2].

“GCUUGUGUUGAGGAUAUGCGCCGGCUCGCUGGCGCAGAAGGCGGCACAUGAGGAUCACCCAUGUCAGUUCGCGC”: the “apparent Kd” value worked out at 19 nM under setting [1] and 157 nM under setting [2].

Turning to “UUCAAGUUGCGAGGAUAUCGUGUUAACAUGAGGAUCACCCAUGUAAAGGUUUAUUAAUUAAUCUUCGAGAAGGCGCUUAAUGUA”, the “apparent Kd” value is 29.3 nM under setting [3] and 19.5 nM under setting [4].

As for “GACUGCAGAGGAUAUACAUGAGGAUCACCCAUGUGAGAUGCCUGACAGGUGUUGCUGAGUAGAAGGCUGCACUG”, the “apparent Kd” value was 14.1 nM under setting [1] and 21 nM under setting [2].

Take “UUAAUAAUACAAGGAUAUCUAUUGUUCUUAAGACAUACAUGAGGAUCACCCAUGUUAAUAUAUAUAGAGAAGGUGUAUUUUCAG”: the “apparent Kd” value was found to be 27.2 nM under setting [3] and 20 nM under setting [4].

As for “UUACAGCAAGGAUAUACAUGAGGAUCACCCAUGUAUGCGUGUUCGAGAGAGGCCUACGGUAGAAGGUGCAUGUU”, the “apparent Kd” value under setting [1] was 24.1 nM and the “apparent Kd” value under setting [2] is 22.4 nM.

For the sequence “UUCUUGUGAGGAUAUCAGUAGUAAAUAAAUAAAAUUACUACUGAGAAGGCACAUGAGGAUCACCCAUGUUCCUU”, the “apparent Kd” value is, setting by setting: under setting [1], 14.6 nM; under setting [2], 32.9 nM.

For “AAGUAUAGAGGAUAUAGUGAGUACUACAUGAGGAUCACCCAUGUUCUUCAAAGCGUAUUUCUAGAAGGCUAAUGAA”, the “apparent Kd” value was determined as 50 nM under setting [1] and 114 nM under setting [2].

“CUUUCGUGAGGAUAUCAGUAGUAAUAAUAUAAAAUUACUACUGAGAAGGCACAUGAGGAUCACCCAUGUUCCUC”: the “apparent Kd” value is 24.5 nM under setting [1] and 114 nM under setting [2].

Take “UCCUCGUAGUAGAAGGGCGGCCGAAAUCUGCACGCAGGAUAUACAUGAGGAUCACCCAUGUACUGAGCUGAAGAGCACUUGGAA”: the “apparent Kd” value reads like this: under setting [1], 11.5 nM; under setting [2], 29.5 nM.

For “ACUUUACGAGGAUAUACUGUCGGGCCUCGGGCAUACAUACGACAUGAGGAUCACCCAUGUAGAAGGCGUUUACU”, the “apparent Kd” value came to 33.6 nM under setting [1] and 61.1 nM under setting [2].

As to “GGGUACAUCGGAGGAUAUCAUGUAAAUACAUGAGGAUCACCCAUGUCGAUGGAGACAUCGUAGAUUGAGAAGGCCGAUGUACCG”, the “apparent Kd” value runs as follows: under setting [3], 9.85 nM; under setting [4], 5.37 nM.

With “GCUAUUGGCUAAGGAUAUGGAUACAUGAGGAUCACCCAUGUAUUUUUUGUGAUCAUAUAAAUGAUCCAGAAGGUAGCUGUUAGC”, the “apparent Kd” value runs as follows: under setting [1], 21.9 nM; under setting [2], 62.1 nM.

“UUAGGCUGAAGAUCAAUUAAUUAACAUGAGGAUCACCCAUGUAAGGAUAUCAGCUCGAUUAGAGCUGAGAAGGUACAUGCAGCC”: the “apparent Kd” value runs as follows: under setting [1], 110 nM; under setting [2], 565 nM.

Consider “GGAGCACACAUUAACAUGAGGAUCACCCAUGUCAAAGGACAUGAGGAUAUGGAUCCGAAAAGGAUCCAGAAGGCAUGGUGCUCC”, for which the “apparent Kd” value is, setting by setting: under setting [3], 173 nM; under setting [4], 11.1 nM.

Regarding “GGCUGGCAGCUAGGAUAUGGGCGGUCACAUGAGGAUCACCCAUGUCAACAUCAAAACCAGAUUAACCAGAAGGAGCUGCGGAUU”, the “apparent Kd” value turned out to be 32.7 nM under setting [3] and 502 nM under setting [4].

Regarding “AUUUGCCUAGGAUAUACUCGGGCCCGCUCAUACUCCAAUGGACAUGAGGAUCACCCAUGUAGAAGGAGGAACCA”, the “apparent Kd” value runs as follows: under setting [1], 16 nM; under setting [2], 20 nM.

In the case of “AAGAUGUAAGGAUAUGCUGCUCGUCACUUGCGUGAUGAGUAGCAGAAGGUACAUGAGGAUCACCCAUGUAAAGA”, the “apparent Kd” value runs as follows: under setting [1], 30.4 nM; under setting [2], 43.3 nM.
